The text below walks through data of PubChem BioAssay.

Assay [1] can be described thus: reducers of endogenous Her2 protein level, primary screen, SKBR3 breast tumor cells, AlphaScreen, ATP viability (AID 461;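 active = Her2 level under about 52% in both replicate screens, with viability over 70% of control, limit read from the data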;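 for Her2 level: lower value means less Her2 protein in the cells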;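 for viability: percent of carrier control wells set as 100% viability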). The settings on record: 18-24 h, measured here: SKBR3 viability, ATP luminescence, at 10 µM.
Assay [2] deals with Receptor tyrosine-protein kinase erbB-2 (Homo sapiens) (UniProt P04626). The description is as above. To be noted: 18-24 h, at 10 µM, stronger effect = lower value.
Receptor tyrosine-protein kinase erbB-2 (Homo sapiens), sequence (P04626 whole entry, looked up): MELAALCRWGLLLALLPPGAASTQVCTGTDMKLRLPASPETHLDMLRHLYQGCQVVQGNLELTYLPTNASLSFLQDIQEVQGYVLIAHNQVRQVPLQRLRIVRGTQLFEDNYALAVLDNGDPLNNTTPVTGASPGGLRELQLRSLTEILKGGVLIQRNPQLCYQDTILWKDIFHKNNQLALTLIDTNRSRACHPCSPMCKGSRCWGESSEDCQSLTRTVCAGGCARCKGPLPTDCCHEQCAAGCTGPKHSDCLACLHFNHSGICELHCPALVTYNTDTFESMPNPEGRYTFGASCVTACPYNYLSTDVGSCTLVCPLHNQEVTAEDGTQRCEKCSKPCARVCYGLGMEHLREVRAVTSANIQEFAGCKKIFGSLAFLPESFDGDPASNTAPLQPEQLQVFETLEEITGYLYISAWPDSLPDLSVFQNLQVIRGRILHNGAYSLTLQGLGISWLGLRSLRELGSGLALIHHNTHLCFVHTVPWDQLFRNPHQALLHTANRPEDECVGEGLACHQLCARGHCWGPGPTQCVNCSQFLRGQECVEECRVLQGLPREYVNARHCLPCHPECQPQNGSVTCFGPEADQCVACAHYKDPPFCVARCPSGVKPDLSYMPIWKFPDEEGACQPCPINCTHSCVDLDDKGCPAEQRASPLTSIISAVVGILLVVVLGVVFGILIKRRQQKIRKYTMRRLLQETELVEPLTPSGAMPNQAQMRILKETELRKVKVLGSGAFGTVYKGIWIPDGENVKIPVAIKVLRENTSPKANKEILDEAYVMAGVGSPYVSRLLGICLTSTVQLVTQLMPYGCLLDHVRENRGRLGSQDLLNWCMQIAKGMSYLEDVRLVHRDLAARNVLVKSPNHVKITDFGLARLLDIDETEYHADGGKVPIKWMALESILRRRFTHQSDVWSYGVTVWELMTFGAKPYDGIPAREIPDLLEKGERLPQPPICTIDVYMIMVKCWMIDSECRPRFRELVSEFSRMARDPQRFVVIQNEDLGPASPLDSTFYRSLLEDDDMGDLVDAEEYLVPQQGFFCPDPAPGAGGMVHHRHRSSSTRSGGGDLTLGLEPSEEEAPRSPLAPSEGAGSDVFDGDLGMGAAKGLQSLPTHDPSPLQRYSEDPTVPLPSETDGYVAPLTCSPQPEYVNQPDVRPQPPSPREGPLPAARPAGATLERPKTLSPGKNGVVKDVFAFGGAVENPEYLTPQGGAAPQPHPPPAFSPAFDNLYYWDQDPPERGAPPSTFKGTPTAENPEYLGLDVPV
Assay [3] in a line: SK-BR-3 cell growth inhibitors, pilot screen, 24 h, human (AID 572;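 active = viability at or below 10% of carrier control in both of two separate runs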;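 note: compound exposure lasted between 18 and 24 h rather than exactly 24 h; 100% = carrier-treated control wells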). The settings on record: SK-BR-3 viability, CellTiter-Glo luminescence, at 10 µM, stronger effect = lower value.
Assay [4] is described as follows: HUVEC growth inhibition – cell-based, human, primary screen (AID 575;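 active = viability at or below 30% in both replicate assays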;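 note: 100% = median of untreated cell wells with 0.1% DMSO on each plate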). The settings on record: HUVEC proliferation, CellTiter-Glo luminescence, 72 h; at 10 µM; stronger effect = lower value. Summed up:
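material = primary HUVEC, no more than 12 passages | input = 1250 cells per well | controls = vehicle and MePR control wells | measured by = CTG luminescence | times = 72 h compound incubation | format = collagen-coated 384-well format | read-out = % viability vs DMSO wells | doses = single 10 µM dose, 0.1% DMSO, from 5x medium stock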

Assay [5] is described as follows: growth inhibitors of H69AR lung tumor, primary screen, human, duplicate replicates (AID 580;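 active = viability at or under a set limit in both replicates, limit being median viability minus 3 SD, cut at about 48% in these data, passing the limit was not always enough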;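 note: 100% = mean luminescence of untreated wells and 0% = no signal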). The settings on record: H69AR lung tumor cells viability, ATP luminescence, 72 h; at 10 µM; stronger effect = lower value.
Assay [6] can be described thus: reversal of MRP1-mediated doxorubicin resistance, pilot screen, H69AR cells, doxorubicin co-treatment (AID 601). The settings on record: CellTiter-Glo, 72 h, at 10 µM; for differential viability (reversal): stronger effect = higher value.
Assay [7] can be described thus: 384-well plate pilot, post-Golgi transport modulator project, inhibition of yeast transport mutant growth (AID 636; in the data active = inhibition above about 31%). The settings on record: absorbance 615 nm, about 18 h, stronger effect = higher value.
Assay [8] in a line: growth suppression of yeast trafficking mutant, preliminary HTS, modulators of trafficking downstream of Golgi apparatus project, 1536-format plate, OD 615 nm (AID 637; in the data active = inhibition above about 30%). The settings on record: yeast transport mutant growth, absorbance 615 nm, 18 h; stronger effect = higher value.
Where [9] appears, read: H69AR cells + 2 uM doxorubicin, measured here: viability with 2 uM doxorubicin, stronger effect = lower value.
Where [10] appears, read: H69AR cells, compound alone cytotoxicity.

The source made the active and inactive calls.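 Rule for the calls, unless noted: active = viability loss from added drug above about 55%, and viability with drug at most 40%, in both replicates (limit read from the data, passing the limit was not always enough); inconclusive = both conditions met in only one replicate; inactive = neither replicate meets both conditions.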

In the case of `CC(C)C1Cc2c(C#N)c(N)sc(=S)c2CO1` (stereo not given), the viability in assay [1] was 85%; in assay [3], 85% (inactive); in assay [4], 64.2% (inactive); in assay [5] it was 93.9% (inactive); in assay [6] (setting [9]) it was 96.2%; in assay [6] (setting [10]) it was 93.9%. In addition, the Her2 level in assay [2] is 108% (inactive). In addition, in assay [6] (H69AR cells + 2 uM doxorubicin), the differential viability (reversal) was -2.34% (inactive). Further, the inhibition in assay [7] was -4.03% (inactive); in assay [8] it was -2.13% (inactive).
For the compound `Cc1ccc2nc(NCCCN3CCOCC3)c(C=NCCCN3CCOCC3)c(=O)n2c1`, the viability in assay [1] is 102%; in assay [3] it was 102% (inactive); in assay [4] it was 99.1% (inactive); in assay [5], 81.9% (inactive); in assay [6] (setting [9]), 86.6%; in assay [6] (setting [10]) it was 81.9%. Also, the Her2 level in assay [2] was 84% (inactive). Further, in assay [6] (H69AR cells + 2 uM doxorubicin), the differential viability (reversal) was -4.68% (inactive). In addition, the figures for the inhibition in assay [7] and in assay [8] were -0.39% (inactive) and -12% (inactive), respectively.
`COc1cccc(NC(=O)CN2CCN(c3ccccc3F)CC2)c1`: the viability in assay [1] is 90%; in assay [3], 90% (inactive); in assay [4], 107% (inactive); in assay [5], 94.9% (inactive); in assay [6] (setting [9]), 93.1%; in assay [6] (setting [10]), 94.9%. Moreover, the Her2 level in assay [2] was 88.5% (inactive). For the same compound, the differential viability (reversal) in assay [6] (H69AR cells + 2 uM doxorubicin) was 1.8% (inactive). For the same compound, the inhibition in assay [7] is -4.4% (inactive); in assay [8], 35.6% (active).
Regarding `CCN1CCN(C(=O)c2ccc3c(=O)n(C4CCCC4)c(=S)[nH]c3c2)CC1`, the viability in assay [1] was 85.5%; in assay [3], 85.5% (inactive); in assay [4], 82.9% (inactive); in assay [5], 84.7% (inactive); in assay [6] (setting [9]) it was 74.8%; in assay [6] (setting [10]), 84.7%. Besides, in assay [2], the Her2 level is 108% (inactive). Also, the differential viability (reversal) in assay [6] (H69AR cells + 2 uM doxorubicin) is 9.82% (inactive). Besides, the inhibition in assay [7] is 7.37% (inactive); in assay [8] it was 19.5% (inactive).
Consider `CCn1cc(C(=O)NCCCOC)c(=O)c2cc(S(=O)(=O)N(C)C3CCCCC3)ccc21`, for which the viability in assay [1] is 87%; in assay [3], 87% (inactive); in assay [4], 101% (inactive); in assay [5], 90.8% (inactive); in assay [6] (setting [9]) it was 104%; in assay [6] (setting [10]), 90.8%. In addition, the Her2 level in assay [2] is 114% (inactive). In addition, in assay [6] (H69AR cells + 2 uM doxorubicin), the differential viability (reversal) is -13% (inactive). In addition, the inhibition in assay [7] is -0.9% (inactive); in assay [8], -5.33% (inactive).
For the compound `Cc1ccc(C)c(S(=O)(=O)NCc2cccnc2)c1`, the viability in assay [1] is 92%; in assay [3] it was 92% (inactive); in assay [4] it was 108% (inactive); in assay [5], 92.8% (inactive); in assay [6] (setting [9]) it was 91.5%; in assay [6] (setting [10]), 92.8%. Also, the Her2 level in assay [2] is 87.5% (inactive). In addition, the differential viability (reversal) in assay [6] (H69AR cells + 2 uM doxorubicin) was 1.22% (inactive). The inhibition in assay [7] is -5.33% (inactive); in assay [8], -6.19% (inactive).
`CCOc1cc(C(=O)N2CCN=C2SC)cc(OCC)c1OCC`: the viability was 91.5% in assay [1]; 91.5% (inactive) in assay [3]; 87.4% (inactive) in assay [4]; 105% (inactive) in assay [5]; 95.2% in assay [6] (setting [9]); 105% in assay [6] (setting [10]). Besides, in assay [2], the Her2 level was 83% (inactive). Also, the differential viability (reversal) in assay [6] (H69AR cells + 2 uM doxorubicin) was 10.1% (inactive). Also, the values for the inhibition in assay [7] and in assay [8] were -4.73% (inactive) and 9.05% (inactive), respectively.
With `CCn1c(SCC(=O)c2ccc3c(c2)OCCO3)nnc1-c1ccco1`, the viability was 102% in assay [1]; 102% (inactive) in assay [3]; 111% (inactive) in assay [4]; 98.6% (inactive) in assay [5]; 97.9% in assay [6] (setting [9]); 98.6% in assay [6] (setting [10]). For the same compound, the Her2 level in assay [2] is 95% (inactive). The differential viability (reversal) in assay [6] (H69AR cells + 2 uM doxorubicin) is 0.66% (inactive). The results for the inhibition in assay [7] and in assay [8] were -4% (inactive) and -0.65% (inactive), respectively.
For the compound `COc1cccc(C(=O)CN2CCC(NC(=O)NC3CCCCC3)CC2)c1`, the viability in assay [1] was 92%; in assay [3] it was 92% (inactive); in assay [4], 102% (inactive); in assay [5], 98.1% (inactive); in assay [6] (setting [9]) it was 91.5%; in assay [6] (setting [10]), 98.1%. The Her2 level in assay [2] is 101% (inactive). In addition, in assay [6] (H69AR cells + 2 uM doxorubicin), the differential viability (reversal) is 6.55% (inactive). The inhibition in assay [7] was -5.79% (inactive); in assay [8] it was -2% (inactive).
Take `CCc1nnc(NC(=O)CN2CCN(c3ccccc3OC)CC2)s1`: the viability was 99.5% in assay [1]; 99.5% (inactive) in assay [3]; 64.9% (inactive) in assay [4]; 50.7% (inactive) in assay [5]; 25.2% in assay [6] (setting [9]); 50.7% in assay [6] (setting [10]). In assay [2], the Her2 level is 89% (inactive). Besides, the differential viability (reversal) in assay [6] (H69AR cells + 2 uM doxorubicin) is 25.5% (inactive). The figures for the inhibition in assay [7] and in assay [8] were -0.39% (inactive) and -5.56% (inactive), respectively.
As for `COc1ccc(CCNC(=O)C2=COCCO2)cc1`, the viability in assay [1] was 126%; in assay [3] it was 126% (inactive); in assay [4] it was 109% (inactive); in assay [5], 108% (inactive); in assay [6] (setting [9]), 104%; in assay [6] (setting [10]), 108%. In addition, in assay [2], the Her2 level is 94% (inactive). Further, in assay [6] (H69AR cells + 2 uM doxorubicin), the differential viability (reversal) was 4.46% (inactive). Also, the results for the inhibition in assay [7] and in assay [8] were -6.58% (inactive) and -5.08% (inactive), respectively.
Regarding `Cc1c(C(=O)NCc2ccccc2)oc2c1C(=O)CCC2`, the viability was 72% in assay [1]; 72% (inactive) in assay [3]; 75.2% (inactive) in assay [4]; 99.2% (inactive) in assay [5]; 83.6% in assay [6] (setting [9]); 99.2% in assay [6] (setting [10]). Further, the Her2 level in assay [2] was 93.5% (inactive). Moreover, the differential viability (reversal) in assay [6] (H69AR cells + 2 uM doxorubicin) was 15.6% (inactive). Also, the figures for the inhibition in assay [7] and in assay [8] were -4.87% (inactive) and 5.67% (inactive), respectively.
For `O=C(Nc1ccccc1N1CCN(c2ccc(F)cc2)CC1)c1ccccc1`, the viability in assay [1] was 95%; in assay [3], 95% (inactive); in assay [4], 78.5% (inactive); in assay [5] it was 93.8% (inactive); in assay [6] (setting [9]), 84.6%; in assay [6] (setting [10]), 93.8%. Also, the Her2 level in assay [2] is 96% (inactive). In addition, the differential viability (reversal) in assay [6] (H69AR cells + 2 uM doxorubicin) is 9.15% (inactive). Further, the inhibition in assay [7] is -5.87% (inactive); in assay [8] it was 4.13% (inactive).
For the compound `C/C(N)=C(/C#N)C(=O)CSc1nnc(Nc2c(C)cccc2C)s1`, the viability was 108% in assay [1]; 108% (inactive) in assay [3]; 93.7% (inactive) in assay [4]; 103% (inactive) in assay [5]; 74.6% in assay [6] (setting [9]); 103% in assay [6] (setting [10]). In assay [2], the Her2 level was 79.5% (inactive). Moreover, the differential viability (reversal) in assay [6] (H69AR cells + 2 uM doxorubicin) was 28.5% (inactive). In addition, the inhibition in assay [7] was -2.84% (inactive); in assay [8], 3.02% (inactive).
For `Cc1[nH]c(=O)[nH]c(=O)c1S(=O)(=O)N1CCCC(C(=O)NCc2ccco2)C1` (stereo not given), the viability in assay [1] was 102%; in assay [3], 102% (inactive); in assay [4] it was 96.3% (inactive); in assay [5], 86.4% (inactive); in assay [6] (setting [9]), 88.1%; in assay [6] (setting [10]), 86.4%. Further, the Her2 level in assay [2] was 80% (inactive). Moreover, the differential viability (reversal) in assay [6] (H69AR cells + 2 uM doxorubicin) is -1.73% (inactive). Moreover, the inhibition in assay [7] is -3.82% (inactive); in assay [8], 0.67% (inactive).
As for `CCN(CC)c1ccc2cc(NC(=O)CCC(=O)O)c(=O)oc2c1`, the viability is 89% in assay [1]; 89% (inactive) in assay [3]; 81.1% (inactive) in assay [4]; 95.7% (inactive) in assay [5]; 108% in assay [6] (setting [9]); 95.7% in assay [6] (setting [10]). For the same compound, the Her2 level in assay [2] was 99% (inactive). Further, in assay [6] (H69AR cells + 2 uM doxorubicin), the differential viability (reversal) is -12.2% (inactive). Besides, the inhibition in assay [7] was -2.13% (inactive); in assay [8] it was -5.32% (inactive).
